Assay results from ChEMBL document CHEMBL1221337, “The unsaturated acyclic nucleoside analogues bearing a sterically constrained (Z)-4'-benzamido-2'-butenyl moiety: Synthesis, X-ray crystal structure study, cytostatic and antiviral activity evaluations” (Bioorg Med Chem, 2010).
Calls of active or inactive are those of the source. The rule behind the calls is not given here.

Tested on: Coxsackievirus B4
Test: Antiviral activity against Coxsackievirus B4 infected in Vero cells assessed as inhibition of virus-induced cytopathicity
Type: functional, organism-based
Settings: not given
Outline: (§1)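 Confluent cell monolayers in 96-well plates were inoculated with 100 CCID50 of virus. After 1 h adsorption, residual virus was removed. Cultures were then incubated with test compound at varying concentrations (200, 40, 8... µM). Viral cytopathicity was scored once it reached completion in untreated infected controls. Host cells: HEL for HSV-1 KOS and HSV-2 G; Vero for the Vero lines; HeLa for the HeLa lines.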

| Compound | inhibition |
| --- | --- |
| Nc1ncnc2c1ncn2C/C=C\CNC(=O)c1ccccc1 | inactive |
| Nc1nc(=O)n(C/C=C\CNC(=O)c2ccc(F)cc2)cc1F | inactive |

Tested on: MIA PaCa-2
Test: Cytotoxicity against human MIAPaCa2 cells after 72 hrs by MTT assay
Type: functional, cell-based
Settings: MIA PaCa-2, 72 h
Outline: (§2)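 Adherent cells were plated at 3000–6000 cells/well on day 0, according to doubling time. Compound was added as five 10-fold dilutions (1 × 10⁻⁸–1 × 10⁻⁴ M), with DMSO ≤0.1%, and incubated 72 h. Read-out was MTT absorbance converted to percentage growth versus untreated wells on the same plate. IC50 was obtained by linear regression between bracketing concentrations; the highest concentration was reported as ">" if not reached. Quadruplicates, three experiments.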

| Compound | IC50 [µM] |
| --- | --- |
| Nc1ncnc2c1ncn2C/C=C\CNC(=O)c1ccccc1 | > 100 |
| Nc1nc(=O)n(C/C=C\CNC(=O)c2ccc(F)cc2)cc1F | > 100 |

Tested on: Vesicular stomatitis virus
Test: Antiviral activity against Vesicular stomatitis virus infected in HEL cells assessed as inhibition of virus-induced cytopathicity
Type: functional, organism-based
Settings: not given

| Compound | inhibition |
| --- | --- |
| Nc1ncnc2c1ncn2C/C=C\CNC(=O)c1ccccc1 | inactive |
| Nc1nc(=O)n(C/C=C\CNC(=O)c2ccc(F)cc2)cc1F | inactive |

Tested on: MDCK
Test: Cytotoxicity against MDCK cells assessed as cell viability after 3 days by coulter counting
Type: cell-based, Canis lupus familiaris
Settings: dog, 72 h

| Compound | Activity |
| --- | --- |
| Nc1ncnc2c1ncn2C/C=C\CNC(=O)c1ccccc1 | Non-toxic |
| Nc1nc(=O)n(C/C=C\CNC(=O)c2ccc(F)cc2)cc1F | Non-toxic |

Tested on: Human alphaherpesvirus 1
Test: Antiviral activity against HSV1 KOS infected in HEL cells assessed as inhibition of virus-induced cytopathicity
Type: functional, organism-based
Settings: not given
Outline: as §1

| Compound | inhibition |
| --- | --- |
| Nc1ncnc2c1ncn2C/C=C\CNC(=O)c1ccccc1 | inactive |
| Nc1nc(=O)n(C/C=C\CNC(=O)c2ccc(F)cc2)cc1F | inactive |

Tested on: Human alphaherpesvirus 2
Test: Antiviral activity against HSV2 G infected in HEL cells assessed as inhibition of virus-induced cytopathicity
Type: functional, organism-based
Settings: strain G
Outline: as §1

| Compound | inhibition |
| --- | --- |
| Nc1ncnc2c1ncn2C/C=C\CNC(=O)c1ccccc1 | inactive |
| Nc1nc(=O)n(C/C=C\CNC(=O)c2ccc(F)cc2)cc1F | inactive |

Tested on: HEL
Test: Cytotoxicity against HEL cells assessed as cell viability after 3 days by coulter counting
Type: cell-based
Settings: human, 72 h
Outline: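 HEL cells were seeded at 5 × 10³ cells/well and allowed to proliferate 24 h. Medium with test compound at different concentrations was then added, and cells were incubated 3 days at 37 °C. Cell number was counted by Coulter counter. CC50 (50% reduction in cell number versus untreated controls) was read from plots of cell number (% of control) against concentration.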

| Compound | Activity |
| --- | --- |
| Nc1ncnc2c1ncn2C/C=C\CNC(=O)c1ccccc1 | Non-toxic |
| Nc1nc(=O)n(C/C=C\CNC(=O)c2ccc(F)cc2)cc1F | Non-toxic |

Tested on: not listed separately
Test: Cytotoxicity against human WI38 cells after 72 hrs by MTT assay
Type: cell-based
Settings: WI-38, 72 h
Outline: as §2

| Compound | IC50 [µM] |
| --- | --- |
| Nc1ncnc2c1ncn2C/C=C\CNC(=O)c1ccccc1 | > 100 |
| Nc1nc(=O)n(C/C=C\CNC(=O)c2ccc(F)cc2)cc1F | > 100 |

Tested on: Vero
Test: Cytotoxicity against african green monkey Vero cells assessed as cell viability after 3 days by coulter counting
Type: cell-based
Settings: chlorocebus sabaeus, 72 h

| Compound | Activity |
| --- | --- |
| Nc1ncnc2c1ncn2C/C=C\CNC(=O)c1ccccc1 | Non-toxic |
| Nc1nc(=O)n(C/C=C\CNC(=O)c2ccc(F)cc2)cc1F | Non-toxic |

Tested on: Sindbis virus
Test: Antiviral activity against Sindbis virus infected in Vero cells assessed as inhibition of virus-induced cytopathicity
Type: functional, organism-based
Settings: not given
Outline: as §1

| Compound | inhibition |
| --- | --- |
| Nc1ncnc2c1ncn2C/C=C\CNC(=O)c1ccccc1 | inactive |
| Nc1nc(=O)n(C/C=C\CNC(=O)c2ccc(F)cc2)cc1F | inactive |

Tested on: Mammalian orthoreovirus 1
Test: Antiviral activity against Reovirus 1 infected in Vero cells assessed as inhibition of virus-induced cytopathicity
Type: functional, organism-based
Settings: not given
Outline: as §1

| Compound | inhibition |
| --- | --- |
| Nc1ncnc2c1ncn2C/C=C\CNC(=O)c1ccccc1 | inactive |
| Nc1nc(=O)n(C/C=C\CNC(=O)c2ccc(F)cc2)cc1F | inactive |

Tested on: Respiratory syncytial virus
Test: Antiviral activity against Respiratory syncytial virus infected in human HeLa cells assessed as inhibition of virus-induced cytopathicity
Type: functional, organism-based
Settings: not given
Outline: as §1

| Compound | inhibition |
| --- | --- |
| Nc1ncnc2c1ncn2C/C=C\CNC(=O)c1ccccc1 | inactive |
| Nc1nc(=O)n(C/C=C\CNC(=O)c2ccc(F)cc2)cc1F | inactive |

Tested on: SK-BR-3
Test: Cytotoxicity against human SK-BR-3 cells after 72 hrs by MTT assay
Type: functional, cell-based
Settings: SK-BR-3, 72 h
Outline: as §2

| Compound | IC50 [µM] |
| --- | --- |
| Nc1ncnc2c1ncn2C/C=C\CNC(=O)c1ccccc1 | > 100 |
| Nc1nc(=O)n(C/C=C\CNC(=O)c2ccc(F)cc2)cc1F | > 100 |

Tested on: HeLa
Test: Cytotoxicity against human HeLa cells assessed as cell viability after 3 days by coulter counting
Type: cell-based
Settings: 72 h

| Compound | Activity |
| --- | --- |
| Nc1ncnc2c1ncn2C/C=C\CNC(=O)c1ccccc1 | Non-toxic |
| Nc1nc(=O)n(C/C=C\CNC(=O)c2ccc(F)cc2)cc1F | Non-toxic |

Tested on: Human respirovirus 3
Test: Antiviral activity against Parainfluenza 3 infected in Vero cells assessed as inhibition of virus-induced cytopathicity
Type: functional, organism-based
Settings: not given
Outline: as §1

| Compound | inhibition |
| --- | --- |
| Nc1ncnc2c1ncn2C/C=C\CNC(=O)c1ccccc1 | inactive |
| Nc1nc(=O)n(C/C=C\CNC(=O)c2ccc(F)cc2)cc1F | inactive |

Tested on: HeLa
Test: Cytotoxicity against human HeLa cells after 72 hrs by MTT assay
Type: functional, cell-based
Settings: not given
Outline: as §2

| Compound | IC50 [µM] |
| --- | --- |
| Nc1ncnc2c1ncn2C/C=C\CNC(=O)c1ccccc1 | > 100 |
| Nc1nc(=O)n(C/C=C\CNC(=O)c2ccc(F)cc2)cc1F | > 100 |

Tested on: Coxsackievirus B4
Test: Antiviral activity against Coxsackievirus B4 infected in human HeLa cells assessed as inhibition of virus-induced cytopathicity
Type: functional, organism-based
Settings: not given
Outline: as §1

| Compound | inhibition |
| --- | --- |
| Nc1ncnc2c1ncn2C/C=C\CNC(=O)c1ccccc1 | inactive |
| Nc1nc(=O)n(C/C=C\CNC(=O)c2ccc(F)cc2)cc1F | inactive |

Tested on: Vesicular stomatitis virus
Test: Antiviral activity against Vesicular stomatitis virus infected in human HeLa cells assessed as inhibition of virus-induced cytopathicity
Type: functional, organism-based
Settings: not given
Outline: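 Confluent HeLa cultures were infected with 100 CCID50 of virus. Unadsorbed virus was removed after 1 h, and compound was added at serial concentrations (200, 40, 8…). Viral cytopathic effect was read when untreated virus-infected control wells reached full cytopathicity.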

| Compound | inhibition |
| --- | --- |
| Nc1ncnc2c1ncn2C/C=C\CNC(=O)c1ccccc1 | inactive |
| Nc1nc(=O)n(C/C=C\CNC(=O)c2ccc(F)cc2)cc1F | inactive |

Tested on: Influenza A virus
Test: Antiviral activity against influenza A virus H1N1; H3N2 infected in MDCK cells assessed as inhibition of virus-induced cytopathicity
Type: functional, organism-based
Settings: not given
Outline: (§3)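 MDCK cells, nearly confluent in microtiter plates, were infected with 100 CCID50 per well. After 1 h adsorption, the inoculum was washed off. Cells were incubated with graded compound concentrations (200, 40, 8…). Cytopathicity was recorded at completion in untreated infected controls.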

| Compound | inhibition |
| --- | --- |
| Nc1ncnc2c1ncn2C/C=C\CNC(=O)c1ccccc1 | inactive |
| Nc1nc(=O)n(C/C=C\CNC(=O)c2ccc(F)cc2)cc1F | inactive |

Tested on: Vaccinia virus
Test: Antiviral activity against Vaccinia virus infected in HEL cells assessed as inhibition of virus-induced cytopathicity
Type: functional, organism-based
Settings: Orthopoxvirus vaccinia

| Compound | inhibition |
| --- | --- |
| Nc1ncnc2c1ncn2C/C=C\CNC(=O)c1ccccc1 | inactive |
| Nc1nc(=O)n(C/C=C\CNC(=O)c2ccc(F)cc2)cc1F | inactive |

Tested on: Punta Toro virus
Test: Antiviral activity against Punta Toro virus infected in Vero cells assessed as inhibition of virus-induced cytopathicity
Type: functional, organism-based
Settings: not given
Outline: as §1

| Compound | inhibition |
| --- | --- |
| Nc1ncnc2c1ncn2C/C=C\CNC(=O)c1ccccc1 | inactive |
| Nc1nc(=O)n(C/C=C\CNC(=O)c2ccc(F)cc2)cc1F | inactive |

Tested on: SW-620
Test: Cytotoxicity against human SW620 cells after 72 hrs by MTT assay
Type: functional, cell-based
Settings: SW-620, 72 h
Outline: as §2

| Compound | IC50 [µM] |
| --- | --- |
| Nc1ncnc2c1ncn2C/C=C\CNC(=O)c1ccccc1 | > 100 |
| Nc1nc(=O)n(C/C=C\CNC(=O)c2ccc(F)cc2)cc1F | > 100 |

Tested on: Influenza B virus
Test: Antiviral activity against influenza B virus infected in MDCK cells assessed as inhibition of virus-induced cytopathicity
Type: functional, organism-based
Settings: not given
Outline: as §3

| Compound | inhibition |
| --- | --- |
| Nc1ncnc2c1ncn2C/C=C\CNC(=O)c1ccccc1 | inactive |
| Nc1nc(=O)n(C/C=C\CNC(=O)c2ccc(F)cc2)cc1F | inactive |

Tested on: HEp-2
Test: Cytotoxicity against human Hep2 cells after 72 hrs by MTT assay
Type: functional, cell-based
Settings: HEp-2, 72 h
Outline: as §2

| Compound | IC50 [µM] |
| --- | --- |
| Nc1ncnc2c1ncn2C/C=C\CNC(=O)c1ccccc1 | > 100 |
| Nc1nc(=O)n(C/C=C\CNC(=O)c2ccc(F)cc2)cc1F | 32.1 |

Tested on: MCF7
Test: Cytotoxicity against human MCF7 cells after 72 hrs by MTT assay
Type: functional, cell-based
Settings: MCF7, 72 h
Outline: as §2

| Compound | IC50 [µM] |
| --- | --- |
| Nc1ncnc2c1ncn2C/C=C\CNC(=O)c1ccccc1 | > 100 |
| Nc1nc(=O)n(C/C=C\CNC(=O)c2ccc(F)cc2)cc1F | > 100 |
